Experimental findings from the RNAGym collection of RNA variant scans (doi:10.1126/science.aae0568) are described below.

The chains are these.
B1: tRNA (parent)
chain: GUUCCGUUGGCGUAAUGGUAACGCGUCUCCCUCCUAAGGAGAAGACUGCGGGUUCGAGUCCCGUACGGAACG

This sample holds only a part of the variants without activity.

The variants in this series derive from B1. Kind of series: yeast fitness relative to wild type (ratio to wild type); higher = fitter; tRNA-Arg(CCU), competitive growth, 37 C, YPD. An outline of the steps: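 Variants of the tRNA-Arg(CCU) gene, chemically synthesised with a 3% per-site mutation rate at 69 sites, were placed at the native genomic locus in Saccharomyces cerevisiae. The pooled strains were competed in YPD at 37°C for 24 hours in six parallel replicates. Gene amplicons from the start population and from each end population were read by 100-nucleotide paired-end sequencing. Darwinian fitness relative to wild type came from changes in genotype frequencies; genotypes needed ≥ 100 starting reads, and estimates < 0.5 were set to 0.5.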
Consider GUUCCGUUGACGUAAUGGUAACGCGUCUCCCUCCUAAGAAGAAGACUGCGGGUUCGAGUCCCGUCGGGAACG [G10A G39A A65C C66G], for which the yeast fitness is 0.556.

Regarding GUUCCGUUGACGUAAUGGUAACGCGUCUCCCUCGUAAGGAGAACACCGCGGACUCGAGUCUCGUACGGAACG [G10A C34G G44C U47C G52A U53C C61U], the yeast fitness was not above 0.5. GUUCCGUUGACGUAAUGGUAACGCGUCUCCCUCCUAAGGAGAAGACUGCGGGUUCGAGUCCCGUAACGAACG [G10A C66A G67C]: the yeast fitness was not above 0.5. Next, GUUCCGUUGACGUAAUGGUAACGCGUCUCCCUCCUAAGGAGAAGACUGCAGGUUCGAGACACGUAGGGAACG [G10A G50A U59A C61A C66G]: 0.606. For the variant GUUCCGUUGACGUAAUCGUAACGCGUCUCCUUCCUAAGGAGAAAAAUGCGGGUUCGAGUCCCGUACGGAACG [G10A G17C C31U G44A C46A], the yeast fitness was not above 0.5. Consider GUUCCGUUGACGUAAUAGAAACGCGUCUUCCUCCUAAGGAGAAGACUGCGGGUUCGAGUCCCGUAUGGAACG [G10A G17A U19A C29U C66U], for which the yeast fitness was not above 0.5.

On to GUUCCGUUGACGUAAUGGUAACGCGUCUCCCUCCUAAGGAGAAGACUGCGGGUUCGAGUCCUGUACCGAACG [G10A C62U G67C], for which the yeast fitness was determined as 0.636. On to GUUCCGUUGACGUAAUGGUAACGCCUCUCCCUCCUAAGGAGAAGACUGCGGGUUCGAGUCCCGUACGGAACG [G10A G25C], for which the yeast fitness amounted to 0.656. In the case of GUUCCGUUGACGUAAUGGUAACGCGUCUCCCUCCUAAUGAGAAGACUGCGGGUUCGAGUCCCGUACUGAACG [G10A G38U G67U], the yeast fitness was not above 0.5. As to GUUCCGUUGACGUAAUGGUAACGCGUCUCCCUCCUAAUGAGAAGACUGCGGGUUCGAGUCCCGUACCGAACG [G10A G38U G67C], the yeast fitness was not above 0.5. With GUUCCGUUGACGACAUGGUAACGCGUCUCCCUCCUAAGGCGAAGACUGCGGGUUCGAGUCCGGUACGGAACG [G10A U13A A14C A40C C62G], the yeast fitness was not above 0.5.

In the case of GUUCCGUUGACGUAAUGGUAACGCGUCUCCCUCCUAAGGAGAAGACUGCGGGUUCGACUCCCGUACGGAUCG [G10A G58C A70U], the yeast fitness worked out at 0.701. With GUUCCGUUGACCUAAUGGUAACGCGUCUCCUUCCUAAGGAGAAGACUGCGGGUUCGAGUCCCGUACGGAACG [G10A G12C C31U], the yeast fitness is 0.62. Next, GUUCCGUUGACGUAAUGGUAACGCGUCUCCCUCCUAAGGAGAAGACUGCGGGUUCGAGUCCUGUAUGGAACG [G10A C62U C66U]: 0.617; GUUCCGUUGACGUAAUGGUAACGCGUCUCCCUCCUAAGGAACAGACUGCCGGUUCGAGUCCCGUACGGAGCG [G10A G41A A42C G50C A70G]: 0.533. With GUUCCGUUGACGUAAUGGUAACGCGUCUCCCUCCUAAGGAGAAGACUGCGGAUUCGAGUCCCGUACGGAACG [G10A G52A], the yeast fitness was 0.53. Then GUUCCGUUGACGUAAUGGUAACGCGUCUCCCUCCUAAGGAGAAGACUGCGGCUUCGAGUCCCGUACGGAACG [G10A G52C], with 0.528. Regarding GUUCCGUUGACGUAAUGGUAACGCGUCUCCCUCCUAAGGAAAAGACUGUGGGAUCGAGUCCCGUACGGAACG [G10A G41A C49U U53A], the yeast fitness was not above 0.5.

As to GUUCCGUUGACGUAAUGGUAACGCGUCUCCCUCGUAAGGAGAAGACUGCGGGUUCGAGUCCCGUACGGAACG [G10A C34G], the yeast fitness is not above 0.5. With GUUCCGUUGACAUAAUGGUAACGCGUCUCCCUCCUAAGGAGAAGACUGCGGAUUCGAGUCCCGUAUGGAACG [G10A G12A G52A C66U], the yeast fitness was not above 0.5.

Consider GUUCCGUUGACGUAAUGGUAACGCGUCUCCCUCCUAAGGAGAAGACUGCGGGUUCGAGUGCCGUACAGAACG [G10A C60G G67A], for which the yeast fitness was not above 0.5. As for GUUCCGUUGACGUAAUGGUAACGCGUCUCCCUCCUAAGGAGAAGAAUGCGGGUUCGAGUCCCGUACGGAACG [G10A C46A], the yeast fitness stood at 0.677. Turning to GUUCCGUUGACGUAAUGGUAACGCGUCUCCCUCCUAAGGAGAAGACUGCGGGUUCGACUCCCGUUCGGAACG [G10A G58C A65U], the yeast fitness is not above 0.5.

Turning to GUUCCGUUGACGUAAUGGUAACGCGUCUCCCUCCUAAGGAGAAGACUGCGGGUUCGAAUCCCGUACGGAACG [G10A G58A], the yeast fitness came to 0.767. As for GUUCCGUUGACGUAAUCGUAACGCGUCUCGCUGCUAAGGAGAAGACUGCGGGUUCGAGUCCCGUACGCAACG [G10A G17C C30G C33G G68C], the yeast fitness was not above 0.5. In the case of GUUCCGUUGACGUAAUCGUAACGCGUCUCGCUGCUAAGGAGAAGACUGCGGGUUCGAGUCCCGUACGGAACG [G10A G17C C30G C33G], the yeast fitness worked out at 0.578.

In the case of GUUCCGUUGACGUAAUGGUAACGCAUCUCCCUCCUAAGGAGAAGACUGCGGGUUCGAGUCCUGUACGGAACG [G10A G25A C62U], the yeast fitness is not above 0.5.

As to GUUCCGUUGACGUAAUGGUAACGCGUCUCCCUUCUAAGGAGAAGACUGCGGGUUCCAGUCCCGUAAGGAACG [G10A C33U G56C C66A], the yeast fitness was not above 0.5.

In the case of GUUCCGUUGACGUAAUGGUAACGCUUCUCCCUCCUUAGGAGAGGACUGCGGGUUCGAGUUCCGUACGGAACG [G10A G25U A36U A43G C60U], the yeast fitness is not above 0.5. For GUUCCGUUGACGUAAUCGUAACGCGUCUCGCUGCUAAGGAGAAGUCUGCGGAUUCGAGUCCCGUACGGAUCG [G10A G17C C30G C33G A45U G52A A70U], the yeast fitness was not above 0.5. Next, GUUCCGUUGACAUAAUUGUAACGCGUCCCCCUCCUAAGGAGAAGACUGCGGGUCCGAGUCCCGUACGGAACG [G10A G12A G17U U28C U54C]: not above 0.5; GUUCCGUUGACGUAAUAGUAACGCGUCUCCCUCCUGACGAGAAGUUUGCGGGUUCGAGUCCCGUACUGAACG [G10A G17A A36G G38C A45U C46U G67U]: not above 0.5; GUUCCGUUGACGUAAUGGUAACGCGUCUCCCUCCUAAGGAGAAGACUGCGGGUUCGAGUCACGUACGGCCCG [G10A C61A A69C A70C]: not above 0.5. For GUUCCGUUGACGUAAUGGUAACGCGUCUCCCUCCUAAGGAAAAGACUGUGGGAUCGAGUCCCGUAGGGAACG [G10A G41A C49U U53A C66G], the yeast fitness was found to be 0.537. Regarding GUUCCGUUGACGUAAUGGUAACGCGUCUCCCUUCUAAGGAGAAGACUGCAGGUUCGAGUCCCGUACGGAACG [G10A C33U G50A], the yeast fitness was not above 0.5. On to GUUCCGUUGACGUAAUCGUAACGCGUCUCCCUCCUAAGGAGAAGACUGCGGGUUCGAGUCCCGUACGGUACG [G10A G17C A69U], for which the yeast fitness was not above 0.5. For the variant GUUCCGUUGACGAAAUGGUAACGCGUCUUCCUCCUAAGGAGAAGACUGGGGGUUCGAGUCCCGUACGGAACG [G10A U13A C29U C49G], the yeast fitness is not above 0.5. GUUCCGUUGACGUAAUGGUAACGCGUCUCCCUCCUAAGGAGAAGACUGCGGGUUAGAGUCCCGUACGCAACG [G10A C55A G68C]: the yeast fitness was not above 0.5.
